Results: ChEMBL document CHEMBL4706521, “Synthesis of indole inhibitors of silent information regulator 1 (SIRT1), and their evaluation as cytotoxic agents” (Eur J Med Chem, 2020)

Experiments:
A549 = experiment: Cytotoxicity against human A549 cells assessed as cell viability measured after 48 hrs by MTT assay; format: functional, cell-based; conditions: A549, 48 h
In short: (§1)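 Cells were seeded at 5×10^4 cells/mL and allowed to adhere for 24 h. Compounds in DMSO were tested at final 0.01, 0.1, 1, 10 and 100 μM for 48 h. MTT was then added, followed by isopropanol-HCl. OD was read at 570/630 nm, and IC50 was calculated from OD.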

HUVEC = experiment: Cytotoxicity against human HUVEC cells assessed as cell viability measured after 48 hrs by MTT assay; format: cell-based; in short: as §1
[1] = biological target: T1, NAD-dependent protein deacetylase sirtuin-1 (Homo sapiens, UniProt Q96EB6); experiment: Inhibition of recombinant human SIRT1 (193 to 741 residues) expressed in Escherichia coli expression system using RHKK(Ac)W-NH2 as substrate measured after 2 hrs by HPLC method
T1 sequence (Q96EB6 whole entry): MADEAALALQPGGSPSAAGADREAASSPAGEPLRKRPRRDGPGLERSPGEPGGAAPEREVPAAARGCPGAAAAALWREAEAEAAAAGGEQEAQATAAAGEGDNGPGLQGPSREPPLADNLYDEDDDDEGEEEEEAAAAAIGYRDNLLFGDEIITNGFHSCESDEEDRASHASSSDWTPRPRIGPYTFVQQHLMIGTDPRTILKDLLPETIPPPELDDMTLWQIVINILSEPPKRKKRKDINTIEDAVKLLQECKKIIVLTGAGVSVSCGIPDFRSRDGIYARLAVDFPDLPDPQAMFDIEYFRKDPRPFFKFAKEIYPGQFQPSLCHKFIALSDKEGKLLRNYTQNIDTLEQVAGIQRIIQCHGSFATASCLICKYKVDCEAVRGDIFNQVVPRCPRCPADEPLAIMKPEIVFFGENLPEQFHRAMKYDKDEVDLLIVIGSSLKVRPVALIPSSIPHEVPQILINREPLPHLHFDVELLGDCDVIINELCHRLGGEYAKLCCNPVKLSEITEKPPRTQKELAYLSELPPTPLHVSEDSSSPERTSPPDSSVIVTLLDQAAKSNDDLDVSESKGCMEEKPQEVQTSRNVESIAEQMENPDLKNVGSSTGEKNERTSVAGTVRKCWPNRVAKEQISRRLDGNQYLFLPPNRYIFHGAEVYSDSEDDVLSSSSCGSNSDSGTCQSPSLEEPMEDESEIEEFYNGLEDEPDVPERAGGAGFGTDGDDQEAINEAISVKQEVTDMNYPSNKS

[2] = biological target: T2, NAD-dependent protein deacetylase sirtuin-2 (Homo sapiens) (UniProt Q8IXJ6); experiment: Inhibition of recombinant human SIRT2 expressed in baculovirus infected SF9 cells expression system using RHKK(Ac)W-NH2 as substrate at 10 uM measured after 20 mins by HPLC method
T2 sequence (whole entry): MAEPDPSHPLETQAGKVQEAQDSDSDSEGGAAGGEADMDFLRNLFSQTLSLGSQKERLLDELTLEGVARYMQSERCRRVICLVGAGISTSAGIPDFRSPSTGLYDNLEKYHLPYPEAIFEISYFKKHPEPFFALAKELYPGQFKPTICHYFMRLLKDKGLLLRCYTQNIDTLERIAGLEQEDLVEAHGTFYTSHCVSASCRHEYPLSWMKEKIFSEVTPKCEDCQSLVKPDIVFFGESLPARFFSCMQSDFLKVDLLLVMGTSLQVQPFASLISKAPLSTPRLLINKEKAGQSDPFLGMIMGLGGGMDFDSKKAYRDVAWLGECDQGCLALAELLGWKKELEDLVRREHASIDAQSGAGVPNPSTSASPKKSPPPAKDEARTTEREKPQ
In short: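 SIRT2 at about 100 nM (nominal) started the reaction, without preincubation, in kit buffer pH 8.0 with 2 mM NAD+ and 250 μM RHKK(Ac)W-NH2. Final DMSO was 1%. Reactions ran 20 min at 37 °C, keeping conversion at 2–8%, and were stopped with TFA. Substrate and product were separated by C18 HPLC (10–50% B gradient) and detected at 220 nm. Peak areas gave % conversion. Results were reported as IC50 (95% CI) or % inhibition (SD), from at least duplicates.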

HEK-293T = experiment: Cytotoxicity against human HEK293T cells assessed as cell viability measured after 48 hrs by MTT assay; format: cell-based
MCF7 = experiment: Cytotoxicity against human MCF7 cells assessed as cell viability measured after 48 hrs by MTT assay; format: functional, cell-based; conditions: MCF7, 48 h
HCT-116 = experiment: Cytotoxicity against human HCT-116 cells assessed as cell viability measured after 48 hrs by MTT assay; format: functional, cell-based; conditions: HCT-116, 48 h
NCI-H460 = experiment: Cytotoxicity against human NCI-H460 cells assessed as cell viability measured after 48 hrs by MTT assay; format: functional, cell-based; conditions: NCI-H460, 48 h
K562 = experiment: Cytotoxicity against human K562 cells assessed as cell viability measured after 48 hrs by MTT assay; format: functional, cell-based; conditions: K562, 48 h
In short: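 Cells were seeded at 5×10^4 cells/mL and kept in suspension 2 h before dosing. Compounds were added from DMSO at final 0.01–100 μM (tenfold series) for 48 h. MTT was applied, then isopropanol-HCl, with OD read at 490 and 630 nm. IC50 was obtained from OD.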

HT-29 = experiment: Cytotoxicity against human HT-29 cells assessed as cell viability measured after 48 hrs by MTT assay; format: functional, cell-based; conditions: HT-29, 48 h; in short: as §1
HepG2 = experiment: Cytotoxicity against human HepG2 cells assessed as cell viability measured after 48 hrs by MTT assay; format: functional, cell-based; conditions: HepG2, 48 h
[3] = biological target: T3, NAD-dependent protein deacetylase sirtuin-2 (Homo sapiens, UniProt Q8IXJ6); experiment: Inhibition of recombinant human SIRT2 expressed in baculovirus infected SF9 cells expression system using RHKK(Ac)W-NH2 as substrate measured after 20 mins by HPLC method
T3 sequence (Q8IXJ6 whole entry): T2 sequence (whole entry)

| Structure (SMILES) | IC50 (A549) [µM] | IC50 (HUVEC) [µM] | IC50 [1] [µM] | inhibition [2] [%] | IC50 (HEK-293T) [µM] | IC50 (MCF7) [µM] | IC50 (HCT-116) [µM] | IC50 (NCI-H460) [µM] | IC50 (K562) [µM] | IC50 (HT-29) [µM] | IC50 (HepG2) [µM] | IC50 [3] [µM] |
| --- | --- | --- | --- | --- | --- | --- | --- | --- | --- | --- | --- | --- |
| CCc1c(CC(N)=O)[nH]c2ccc(Cl)cc12 | > 100 | 58 | 14 | -5.5 | 77 | > 100 | 52 | 70 | 87 | > 100 | > 100 | – |
| NC(=O)Cc1[nH]c2ccc(Cl)cc2c1CC(N)=O | > 100 | > 100 | > 100 | – | > 100 | > 100 | > 100 | > 100 | > 100 | > 100 | > 100 | – |
| NC(=O)Cc1[nH]c2ccc(Cl)cc2c1Cc1ccccc1 | – | – | – | – | – | – | – | – | – | – | – | 0.93 |
| CC[C@@]1(O)C(=O)OCc2c1cc1n(c2=O)Cc2cc3ccccc3nc2-1 [CAMPTOTHECIN] | 1.56 | < 0.01 | – | – | 5.65 | 1.67 | 0.05 | 0.12 | 0.32 | > 100 | 0.04 | – |
| NC(=O)C1CCCc2c1[nH]c1ccc(Cl)cc21 (configuration not stated) | 29 | 15 | – | 84 | 51 | 37 | 37 | 48 | 60 | > 100 | 44 | – |
| NC(=O)Cc1cc2cc(Cl)ccc2[nH]1 | > 100 | > 100 | 90 | 1.7 | > 100 | > 100 | > 100 | > 100 | > 100 | > 100 | > 100 | – |
